Bioassay records (PubChem BioAssay)
An excerpt weighted towards active compounds, which were near 2.6% of everything screened.
SIAE inh: human SIAE inhibitors, primary screen, biochemical, fluorescence polarization, FP-Rh probe, 1536-well HTS; SIAE FP-Rh probe binding; Sialate O-acetylesterase (Homo sapiens), Q9HAT2; 370,000 compounds, 0.69% hits; inhibition, % at 9.66 µM;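 active = inhibition above a cutoff: mean of compounds within the control limits plus 3 SD of those, cut at about 17% in these data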
Target sequence (Q9HAT2 whole entry, looked up): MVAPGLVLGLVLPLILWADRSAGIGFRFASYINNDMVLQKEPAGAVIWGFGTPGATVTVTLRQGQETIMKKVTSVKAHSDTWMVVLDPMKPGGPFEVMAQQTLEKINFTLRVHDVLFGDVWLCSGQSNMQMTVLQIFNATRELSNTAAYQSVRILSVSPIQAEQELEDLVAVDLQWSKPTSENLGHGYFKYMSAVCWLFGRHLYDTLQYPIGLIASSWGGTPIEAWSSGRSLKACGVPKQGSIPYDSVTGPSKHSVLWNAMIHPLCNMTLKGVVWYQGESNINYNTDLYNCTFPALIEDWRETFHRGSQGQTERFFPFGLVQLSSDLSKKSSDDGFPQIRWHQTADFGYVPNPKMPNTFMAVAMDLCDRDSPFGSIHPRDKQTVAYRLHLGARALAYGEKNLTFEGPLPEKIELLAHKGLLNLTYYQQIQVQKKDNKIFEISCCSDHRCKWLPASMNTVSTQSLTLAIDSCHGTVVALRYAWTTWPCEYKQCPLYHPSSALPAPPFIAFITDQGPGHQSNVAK
TCR CD3 inh: inhibitors of human TCR-CD3 interaction, primary screen, biochemical, fluorescence, TAMRA-labeled TCR probe; T-cell receptor (TCR); 360,000 compounds, 0.37% hits; inhibition, % at 9.4 µM; AID 651800, 2012; in the data active = inhibition above about 19%;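 note: recombinant mutant TCR 2C K166C tagged with TAMRA read by polarization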
PRMT1 inh: PRMT1 methyltransferase inhibitors, primary screen, biochemical, fluorescence polarization; 370,000 compounds, 1.3% hits; recombinant PRMT1, activity-based probe fluorescence polarization; inhibition, % at 2.79 µM; Protein arginine N-methyltransferase 1 (Homo sapiens), Q99873;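 active = inhibition above about 21% made by adding two undisclosed values, limit read from the data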
ABHD4 inh: ABHD4 inhibitors, primary screen, biochemical, fluorescence polarization, mouse; 370,000 compounds, 0.54% hits; AID 720543, 2013; purified mABHD4, FP-Rh probe fluorescence polarization; inhibition, % at 8.92 µM;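 active = inhibition exceeding the mean over every tested compound plus 3 SD, cut at about 30% in these data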
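Assay system: mouse ABHD4 enzyme, wild type / Also added: fluorescent activity-based probe FP-Rh / Doses: single nominal dose of 8.92 µM, 0.89% DMSO final / Timing: 45 min compound pre-incubation plus 60 min probe step, 25 °C / Signal: FP readout, ex 525 nm / em 598 nm / Control set: S159A mutant/DMSO as 100%, compound-well median as 0%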
HTRA1 inhibitor: HTRA1 serine protease inhibitors, primary screen, biochemical, fluorescence polarization, HTS; AID 504803, 2011; 340,000 compounds, 0.5% hits; recombinant HTRA1, FP-rhodamine activity-based probe; inhibition, % at 5.96 µM; in the data active = inhibition above about 36%
PRMT1 confirm: PRMT1 methyltransferase inhibitors, confirmation, biochemical, fluorescence polarization, triplicate. shares compounds with PRMT1 inh. inhibition, % at 2.79 µM. recombinant His-PRMT1, activity-based probe fluorescence polarization. 3,300 compounds, 42% hits;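 active = mean inhibition across replicates above the hit cutoff derived for the earlier primary screen, cut at about 22% in these data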
Hits are given with their value.

What do the screens show for `NS(=O)(=O)c1ccc(CNS(=O)(=O)c2ccc3ccccc3c2)cc1`?
SIAE inh: inactive; TCR CD3 inh: inactive; PRMT1 inh: inactive; ABHD4 inh: inactive; HTRA1 inhibitor: inactive

What do the screens show for `C/C(=N\N1C(=O)CSC1=S)c1ccc(Br)cc1`?
SIAE inh: inactive; TCR CD3 inh: inactive; PRMT1 inh: 31; ABHD4 inh: inactive; HTRA1 inhibitor: inactive; PRMT1 confirm: 32

What do the screens show for `COc1ccc(NC(=O)CCNC(=O)N2CC(=O)Nc3ccccc32)c(OC)c1`?
SIAE inh: inactive; TCR CD3 inh: inactive; PRMT1 inh: inactive; ABHD4 inh: inactive; HTRA1 inhibitor: inactive

What do the screens show for `Cc1ccnc(NC(c2ccsc2)c2ccc3ccc(C)nc3c2O)c1` (stereo not given)?
SIAE inh: inactive; TCR CD3 inh: inactive; PRMT1 inh: 44.4; ABHD4 inh: inactive; HTRA1 inhibitor: inactive; PRMT1 confirm: 49.5

What do the screens show for `O=C(C1CCN(C2CC(=O)N(c3ccc(Cl)cc3)C2=O)CC1)N1CCOCC1` (stereo not given)?
SIAE inh: inactive; TCR CD3 inh: inactive; PRMT1 inh: 27; ABHD4 inh: inactive; HTRA1 inhibitor: inactive; PRMT1 confirm: inactive

Results for O=C(C1CCN(c2ncnc3c2sc2cccc(F)c23)CC1)N1CCN(C(=O)C2CCCO2)CC1 (stereo not given) ?
SIAE inh: inactive; PRMT1 inh: inactive; ABHD4 inh: inactive

What do the screens show for `Cc1ccc(S(=O)(=O)c2c(N)n(Cc3ccco3)c3nc4ccccc4nc23)cc1C`?
SIAE inh: inactive; TCR CD3 inh: inactive; PRMT1 inh: 27.6; ABHD4 inh: inactive; HTRA1 inhibitor: inactive; PRMT1 confirm: inactive

What do the screens show for `COc1ccc(-c2oc3cc(OC(C)=O)cc(OC(C)=O)c3c(=O)c2OC)cc1`?
SIAE inh: inactive; TCR CD3 inh: inactive; PRMT1 inh: inactive; ABHD4 inh: inactive; HTRA1 inhibitor: inactive

How did CC(C)c1ccccc1NC(=O)Nc1nc(C(N)Cc2ccc(C(F)(F)F)cc2)cs1 (stereo not given) do in these assays?
SIAE inh: inactive; TCR CD3 inh: inactive; PRMT1 inh: inactive; ABHD4 inh: inactive

How did CCC[C@@H](CN1CCC[C@H]1CN1C(N)=NC[C@@H]1Cc1ccccc1)N1C[C@@H]([C@H](C)CC)N(CCc2ccc(Cl)c(Cl)c2)C1=N do in these assays?
HTRA1 inhibitor: inactive

What do the screens show for `O=C(CCc1ccccc1)N[C@H]1[C@H](OC(=O)c2cccnc2)CCC[C@@]12C(=O)N(Cc1ccccc1)c1ccccc12`?
SIAE inh: inactive; PRMT1 inh: inactive; ABHD4 inh: inactive

What do the screens show for `Cc1cc(C)c(S(=O)(=O)NCC23C=CC(O2)C2C(=O)N(c4ccccc4)C(=O)C23)c(C)c1` (stereo not given)?
SIAE inh: inactive; TCR CD3 inh: inactive; PRMT1 inh: 53.6; ABHD4 inh: inactive; HTRA1 inhibitor: inactive; PRMT1 confirm: inactive

How did O=C(C1CCN(c2ncnc3c2sc2cccc(F)c23)CC1)N1CCN(Cc2ccc(F)cc2)CC1 do in these assays?
SIAE inh: inactive; PRMT1 inh: inactive; ABHD4 inh: inactive

What do the screens show for `O=S(=O)(CCSc1ccccn1)c1nc2ccccc2s1`?
SIAE inh: inactive; TCR CD3 inh: inactive; PRMT1 inh: 26; ABHD4 inh: inactive; HTRA1 inhibitor: inactive; PRMT1 confirm: inactive

How did CNC(=O)c1nnsc1S(=O)c1ccc(Cl)cc1 (stereo not given) do in these assays?
SIAE inh: inactive; TCR CD3 inh: inactive; PRMT1 inh: 77; ABHD4 inh: inactive; HTRA1 inhibitor: inactive; PRMT1 confirm: 76

How did O=C(Nc1ccc(C(=O)O)cc1)/C(=C\c1ccco1)NC(=O)c1ccc(Br)cc1 do in these assays?
SIAE inh: inactive; TCR CD3 inh: inactive; PRMT1 inh: 34; ABHD4 inh: inactive; HTRA1 inhibitor: inactive; PRMT1 confirm: inactive

How did COc1ccc(Cn2ccc3ccc(-c4ccc5ccn(C(=O)C6CCCCC6)c5c4)cc32)cc1 do in these assays?
SIAE inh: inactive; PRMT1 inh: inactive; ABHD4 inh: inactive

What do the screens show for `COc1ccc(S(=O)(=O)Nc2cc(Sc3ncn[nH]3)c(O)c3ccccc23)cc1`?
SIAE inh: inactive; TCR CD3 inh: inactive; PRMT1 inh: 95.9; ABHD4 inh: inactive; PRMT1 confirm: 86.9

What do the screens show for `CCCC[C@H](C(=O)N(C)c1ccccc1)[C@@H](O)c1ccc(C(C)=O)cc1`?
SIAE inh: inactive; PRMT1 inh: inactive; ABHD4 inh: inactive

What do the screens show for `Cc1ccc(C(=S)N2CCN(Cc3ccccc3)CC2)s1`?
SIAE inh: inactive; TCR CD3 inh: inactive; PRMT1 inh: 42; ABHD4 inh: inactive; HTRA1 inhibitor: inactive; PRMT1 confirm: 53

What do the screens show for `COc1cc(-c2nc(-c3ccccc3)c(-c3cccs3)[nH]2)cc(OC)c1OC`?
SIAE inh: inactive; TCR CD3 inh: inactive; PRMT1 inh: inactive; ABHD4 inh: inactive; HTRA1 inhibitor: inactive

Results for CC(=O)OC12CCCN(C1)/C(=C/c1cccc(N(C)C)c1)C2 (stereo not given) ?
SIAE inh: inactive; PRMT1 inh: inactive; ABHD4 inh: inactive

How did CC(=O)Oc1cccc(N2C(=O)C3C(C2=O)C2C=CC3C23CC3)c1 (stereo not given) do in these assays?
SIAE inh: inactive; TCR CD3 inh: inactive; PRMT1 inh: inactive; ABHD4 inh: inactive; HTRA1 inhibitor: inactive

What do the screens show for `Cc1ccc(C2CC(=O)N3CN(Cc4ccco4)CSC3=C2C#N)cc1` (stereo not given)?
SIAE inh: inactive; TCR CD3 inh: inactive; PRMT1 inh: 39; ABHD4 inh: inactive; HTRA1 inhibitor: inactive; PRMT1 confirm: inactive

What do the screens show for `COC(=O)c1cccc(-n2c(CCC(=O)O)ccc2-c2cccs2)c1`?
SIAE inh: inactive; TCR CD3 inh: inactive; PRMT1 inh: 39.9; ABHD4 inh: inactive; HTRA1 inhibitor: inactive; PRMT1 confirm: inactive

What do the screens show for `O=C(O)CC(Sc1ccc(Cl)cc1)C(=O)Nc1ccccc1` (stereo not given)?
SIAE inh: inactive; TCR CD3 inh: inactive; PRMT1 inh: inactive; ABHD4 inh: inactive

Results for O=C(O)c1ccc2nc(-c3ccccc3)c(-c3ccccc3)nc2c1 ?
SIAE inh: inactive; TCR CD3 inh: inactive; PRMT1 inh: inactive; ABHD4 inh: inactive; HTRA1 inhibitor: inactive

How did CC(C)NC(=O)[C@]1(C#N)CC(=O)N(C)[C@@H]1c1ccccc1 do in these assays?
SIAE inh: inactive; PRMT1 inh: inactive; ABHD4 inh: inactive

Results for CC1(OC(=O)CCc2ccccc2)C(=O)C=C2C=C(c3ccc(C#N)cc3)N(Cc3ccco3)C=C2C1=O (stereo not given) ?
SIAE inh: inactive; TCR CD3 inh: inactive; PRMT1 inh: 28; ABHD4 inh: inactive; HTRA1 inhibitor: inactive; PRMT1 confirm: inactive

How did COc1ccc(S(=O)(=O)c2c(N)n(Cc3ccco3)c3nc4ccccc4nc23)cc1 do in these assays?
SIAE inh: inactive; TCR CD3 inh: inactive; PRMT1 inh: 28; ABHD4 inh: inactive; HTRA1 inhibitor: inactive; PRMT1 confirm: inactive
